Common to all, as to assay type: functional, Leukemia cell
Test [1] is described as follows: Induction of erythroid differentiation in DBA/2J mouse Friend erythroleukemia cells assessed as hemoglobin level per 10^7 cells after 3 to 6 days relative to control. The method in brief:
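On day 6, cultures that contained benzidine-positive cells were centrifuged at 350g for 10 min. Cells were washed twice in phosphate-buffered 0.9% NaCl, pH 7.4, then sonicated. Total hemoglobin was measured from absorbance at 515 nm after the lysate was incubated with benzidine, and expressed per 10⁷ cells. Cells had been seeded at 10⁵ cells/mL with compound added at seeding, 37 °C.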

Test [2] in a line: Induction of erythroid differentiation in DBA/2J mouse Friend erythroleukemia cells assessed as cell growth after 6 days relative to control. Set-up: concentration or dose not given beside the values. The method in brief: (§1)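 Cells were seeded at 10⁵ cells/mL with compound added at seeding, in two separate experiments using twofold concentration steps. Incubation was at 37 °C. Cell number was counted with a Coulter counter on day 3, and cell counts were also taken on day 6. Growth is expressed as a percentage of untreated control cultures.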

Test [3] can be described thus: Induction of erythroid differentiation in DBA/2J mouse Friend erythroleukemia cells assessed as benzidine positive cells after 6 days relative to control. Set-up: concentration or dose not given beside the values. Summed up:
(§2)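 Log-phase Friend leukemia cells seeded at 10⁵ cells/mL in DMEM + 10% fetal calf serum, 37 °C, 10% CO₂. Compound added at seeding over a range of concentrations with twofold steps, in two separate experiments. Water-insoluble agents were dissolved in 50% ethanol or acetone. Me₂SO (210 mM) was the positive control. Benzidine-positive cells were scored on day 6 with benzidine peroxide stain.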

Test [4] in a line: Induction of erythroid differentiation in DBA/2J mouse Friend erythroleukemia cells assessed as cell growth after 3 days relative to control. Set-up: concentration or dose not given beside the values. The method in brief:
as §1

A short description of test [5]: Induction of erythroid differentiation in DBA/2J mouse Friend erythroleukemia cells assessed as concentration required for maximum proportion of benzidine positive cells after 6 days. The method in brief:
as §2

The structures appear in SMILES notation.

Consider `CC(=O)Nc1ccc[n+]([O-])c1`, for which the Activity is 15.6 µg in test [1]; 95% in test [2]; 35% in test [3]; 74% in test [4]; 10 mM in test [5].
With `CC(=O)NCCc1ccccn1`, the Activity in test [1] worked out at 28 µg; in test [2], 95%; in test [3] it was 60%; in test [4] it was 33%; in test [5] it was 10 mM.
As to `CC(=O)Nc1ccc(=O)n(C)c1`, the Activity in test [1] amounted to 33.8 µg; in test [2], 95%; in test [3], 67%; in test [4], 91%; in test [5] it was 2 mM.
Turning to `C[S+](C)[O-]` [DIMETHYL SULFOXIDE], the Activity in test [1] came to 31.2 µg; in test [3], 80%; in test [4], 60%; in test [5] it was 210 mM.
Take `CC(=O)Nc1cccc(=O)[nH]1`: the Activity in test [2] is on record as 95%; in test [3] it was 4%; in test [4] it was 22%; in test [5], 2 mM.
Turning to `CC(=O)NCc1ccccn1`, the Activity in test [1] worked out at 30 µg; in test [2] it was 95%; in test [3], 68%; in test [4] it was 36%; in test [5], 15 mM.
Turning to `Cn1ccccc1=O`, the Activity in test [2] is 95%; in test [3], 74%; in test [4], 23%; in test [5] it was 2 mM.
For `CC(=O)Nc1cc(-c2ccccc2)ccn1` the same measures were 95%, 8%, 21% and 0.04 mM.
With `CC(=O)Nc1ccccn1`, the Activity in test [1] is 30.6 µg; in test [2], 95%; in test [3] it was 72%; in test [4], 65%; in test [5], 2 mM.
For `[O-][n+]1ccc(-c2ccccc2)cc1`, the Activity in test [1] was below 0.5 µg; in test [2], 95%; in test [3], below 1%; in test [4] it was 26%; in test [5], 0.4 mM.
As for `CC(=O)Nc1cc(-c2ccccc2)cc[n+]1[O-]`, the Activity came to 12.2 µg in test [1]; 95% in test [2]; 17% in test [3]; 17% in test [4]; 1 mM in test [5].
In the case of `CC(=O)Nc1cccnc1`, the Activity stood at 14.4 µg in test [1]; 95% in test [2]; 43% in test [3]; 58% in test [4]; 8 mM in test [5].
Regarding `CC(=O)Nc1cccc(NC(C)=O)n1`, the Activity stood at 8.6 µg in test [1]; 95% in test [2]; 28% in test [3]; 80% in test [4]; 4 mM in test [5].
As for `CC(=O)Nc1ccc(=O)[nH]c1`, the Activity in test [2] stood at 95%; in test [3], 16%; in test [4], 26%; in test [5], 1 mM.
In the case of `CC(=O)Nc1cccc(=O)n1C`, the Activity in test [1] amounted to 22.2 µg; in test [2], 95%; in test [3], 73%; in test [4], 55%; in test [5] it was 16 mM.
As for `Oc1ccccn1`, the Activity is reported as 95% in test [2], 26% in test [3], 11% in test [4] and 8.6 mM in test [5].
As for `CC(=O)Nc1cccc[n+]1[O-]`, the Activity in test [1] was 22.6 µg; in test [2] it was 95%; in test [3], 43%; in test [4], 74%; in test [5] it was 10 mM.

These data come from ChEMBL document CHEMBL3244117, “Pyridine derivatives as potent inducers of erythroid differentiation in Friend leukemia cells” (1978).
